{
  "source": "ChEMBL document CHEMBL1141258",
  "about": "“Prismatomerin, a new iridoid from Prismatomeris tetrandra. Structure elucidation, determination of absolute configuration, and cytotoxicity” (J Nat Prod, 2007)",
  "key": {"[1]": {"test": "Toxicity in brine shrimp after 24 hrs", "assay_type": "organism-based", "conditions": "artemia, in vivo; read-out: LD50"}, "A549": {"system": "A549", "test": "Antiproliferative activity against human A549 cells after 5 days by MTT assay", "conditions": "A549, 120 h"}, "[2]": {"test": "Antiproliferative activity against human KB31 cells after 5 days by MTT assay", "conditions": "KB 3-1, 120 h"}, "M14": {"system": "M14", "test": "Growth inhibition of human M14 cells after 48 hrs by SRB assay", "assay_type": "functional", "how_it_was_run": "(§1)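 Run at NCI in the 60-human-tumor-cell-line anticancer screen. Each compound was tested at a minimum of five concentrations at 10-fold dilutions.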"}, "UO-31": {"system": "UO-31", "test": "Growth inhibition of human UO31 cells after 48 hrs by SRB assay", "assay_type": "functional", "conditions": "UO-31, 48 h", "how_it_was_run": "(§2)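 NCI 60 human tumour cell line in vitro anticancer screen, run at NCI. Compound tested at a minimum of five concentrations in 10-fold dilutions per cell line.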"}, "CCRF-CEM": {"system": "CCRF-CEM", "test": "Growth inhibition of human CCRF-CEM cells after 48 hrs by SRB assay", "assay_type": "functional", "how_it_was_run": "as §2"}, "Hs-578T": {"system": "Hs-578T", "test": "Growth inhibition of human HS578T cells after 48 hrs by SRB assay", "assay_type": "functional", "how_it_was_run": "as §2"}, "[3]": {"test": "Growth inhibition of human […] cells after 48 hrs by SRB assay", "assay_type": "functional", "how_it_was_run": "as §1"}, "CAKI-1": {"system": "CAKI-1", "test": "Growth inhibition of human CAKI1 cells after 48 hrs by SRB assay", "assay_type": "functional", "conditions": "CAKI-1, 48 h", "how_it_was_run": "as §1"}, "OVCAR-4": {"system": "OVCAR-4", "test": "Growth inhibition of human OVACAR4 cells after 48 hrs by SRB assay", "assay_type": "functional", "conditions": "OVCAR-4, 48 h", "how_it_was_run": "as §1"}, "SNB-19": {"system": "SNB-19", "test": "Growth inhibition of human SNB19 cells after 48 hrs by SRB assay", "assay_type": "functional", "conditions": "SNB-19, 48 h", "how_it_was_run": "as §1"}, "KM12": {"system": "KM12", "test": "Growth inhibition of human KM12 cells after 48 hrs by SRB assay", "assay_type": "functional", "conditions": "KM12, 48 h", "how_it_was_run": "as §1"}, "NCI-H522": {"system": "NCI-H522", "test": "Growth inhibition of human NCI-H522 cells after 48 hrs by SRB assay", "assay_type": "functional", "conditions": "NCI-H522, 48 h", "how_it_was_run": "as §2"}, "HOP-62": {"system": "HOP-62", "test": "Growth inhibition of human HOP62 cells after 48 hrs by SRB assay", "assay_type": "functional", "conditions": "HOP-62, 48 h", "how_it_was_run": "as §1"}, "RPMI-8226": {"system": "RPMI-8226", "test": "Growth inhibition of human RPMI8226 cells after 48 hrs by SRB assay", "assay_type": "functional", "conditions": "RPMI-8226, 48 h", "how_it_was_run": "as §2"}, "MOLT-4": {"system": "MOLT-4", "test": "Growth inhibition of human MOLT4 cells after 48 hrs by SRB assay", "assay_type": "functional", "conditions": "MOLT-4, 48 h", "how_it_was_run": "as §1"}, "IGROV-1": {"system": "IGROV-1", "test": "Growth inhibition of human IGROV1 cells after 48 hrs by SRB assay", "assay_type": "functional", "conditions": "IGROV-1, 48 h, read-out: Log LC50 (the source's name) (converted)", "how_it_was_run": "as §1"}, "OVCAR-5": {"system": "OVCAR-5", "test": "Growth inhibition of human OVACAR5 cells after 48 hrs by SRB assay", "assay_type": "functional", "conditions": "OVCAR-5, 48 h", "how_it_was_run": "as §1"}, "SF-539": {"system": "SF-539", "test": "Growth inhibition of human SF539 cells after 48 hrs by SRB assay", "assay_type": "functional", "conditions": "SF-539, 48 h", "how_it_was_run": "as §1"}, "L929": {"system": "L929", "test": "Antiproliferative activity against mouse L929 cells after 5 days by SRB assay", "assay_type": "cell-based", "conditions": "L929, 120 h"}, "COLO 205": {"system": "COLO 205", "test": "Growth inhibition of human COLO205 cells after 48 hrs by SRB assay", "assay_type": "functional", "conditions": "COLO 205, 48 h", "how_it_was_run": "as §2"}, "TK-10": {"system": "TK-10", "test": "Growth inhibition of human TK10 cells after 48 hrs by SRB assay", "assay_type": "functional", "conditions": "TK-10, 48 h", "how_it_was_run": "as §2"}, "SR": {"system": "SR", "test": "Growth inhibition of human SR cells after 48 hrs by SRB assay", "assay_type": "functional", "how_it_was_run": "as §1"}, "K562": {"system": "K562", "test": "Growth inhibition of human K562 cells after 48 hrs by SRB assay", "assay_type": "functional", "conditions": "K562, 48 h", "how_it_was_run": "as §2"}, "MCF7": {"system": "MCF7", "test": "Growth inhibition of human MCF7 cells after 48 hrs by SRB assay", "assay_type": "functional", "conditions": "MCF7, 48 h", "how_it_was_run": "as §1"}, "[4]": {"conditions": "read-out: Log LC50 (the source's name) (converted)"}},
  "note": "Calls of active or inactive are those of the source. The rule behind the calls is not given here.",
  "data": [
    {"smiles": "COC(=O)C1=CO[C@@H]2O[C@H]3/C(=C\\c4ccc(O)cc4)C(=O)O[C@]34C=C[C@H]1[C@H]24", "note": "[PRISMATOMERIN]", "values": [
      {"measurement": "LC50 at 24 h", "setting": "[1]", "result": 195, "unit": "nM"},
      {"measurement": "IC50", "setting": "A549", "result": 1410, "unit": "nM"},
      {"measurement": "IC50", "setting": "[2]", "result": 410, "unit": "nM"},
      {"measurement": "Activity", "setting": "M14", "result": "inactive"},
      {"measurement": "GI50", "setting": "M14; M14, 48 h", "result": 162, "unit": "nM"},
      {"measurement": "GI50", "setting": "UO-31", "result": 120, "unit": "nM"},
      {"measurement": "CC50", "setting": "UO-31; [4]", "result": 813, "unit": "nM"},
      {"measurement": "GI50", "setting": "CCRF-CEM", "result": 38, "unit": "nM"},
      {"measurement": "CC50", "setting": "CCRF-CEM; [4]", "result": "> 100000", "unit": "nM"},
      {"measurement": "GI50", "setting": "Hs-578T", "result": 257, "unit": "nM"},
      {"measurement": "CC50", "setting": "Hs-578T; [4]", "result": "> 100000", "unit": "nM"},
      {"measurement": "GI50", "setting": "[3]", "result": 1950, "unit": "nM"},
      {"measurement": "CC50", "setting": "[3]; [4]", "result": 24500, "unit": "nM"},
      {"measurement": "TGI", "setting": "[3]; read-out: Log TGI (converted)", "result": 5370, "unit": "nM"},
      {"measurement": "GI50", "setting": "CAKI-1", "result": 126, "unit": "nM"},
      {"measurement": "CC50", "setting": "CAKI-1; [4]", "result": 8710, "unit": "nM"},
      {"measurement": "TGI", "setting": "CAKI-1; read-out: Log TGI (converted)", "result": 501, "unit": "nM"},
      {"measurement": "GI50", "setting": "OVCAR-4", "result": 575, "unit": "nM"},
      {"measurement": "CC50", "setting": "OVCAR-4; [4]", "result": "> 100000", "unit": "nM"},
      {"measurement": "TGI", "setting": "OVCAR-4; read-out: Log TGI (converted)", "result": 3470, "unit": "nM"},
      {"measurement": "GI50", "setting": "SNB-19", "result": 347, "unit": "nM"},
      {"measurement": "CC50", "setting": "SNB-19; [4]", "result": 26900, "unit": "nM"},
      {"measurement": "TGI", "setting": "SNB-19; read-out: Log TGI (converted)", "result": 110000, "unit": "nM"},
      {"measurement": "GI50", "setting": "KM12", "result": 302, "unit": "nM"},
      {"measurement": "CC50", "setting": "KM12; [4]", "result": "> 100000", "unit": "nM"},
      {"measurement": "TGI", "setting": "KM12; read-out: Log TGI (converted)", "result": 1510, "unit": "nM"},
      {"measurement": "GI50", "setting": "NCI-H522", "result": 186, "unit": "nM"},
      {"measurement": "CC50", "setting": "NCI-H522; [4]", "result": 1350, "unit": "nM"},
      {"measurement": "GI50", "setting": "HOP-62", "result": 263, "unit": "nM"},
      {"measurement": "CC50", "setting": "HOP-62; [4]", "result": 2820, "unit": "nM"},
      {"measurement": "TGI", "setting": "HOP-62; read-out: Log TGI (converted)", "result": 708, "unit": "nM"},
      {"measurement": "GI50", "setting": "RPMI-8226", "result": "< 10", "unit": "nM"},
      {"measurement": "CC50", "setting": "RPMI-8226; [4]", "result": "> 100000", "unit": "nM"},
      {"measurement": "GI50", "setting": "MOLT-4", "result": "< 10", "unit": "nM"},
      {"measurement": "CC50", "setting": "IGROV-1", "result": 851, "unit": "nM"},
      {"measurement": "GI50", "setting": "OVCAR-5", "result": 257, "unit": "nM"},
      {"measurement": "CC50", "setting": "OVCAR-5; [4]", "result": 813, "unit": "nM"},
      {"measurement": "TGI", "setting": "OVCAR-5; read-out: Log TGI (converted)", "result": 407, "unit": "nM"},
      {"measurement": "GI50", "setting": "SF-539", "result": 257, "unit": "nM"},
      {"measurement": "CC50", "setting": "SF-539; [4]", "result": "> 100000", "unit": "nM"},
      {"measurement": "TGI", "setting": "SF-539; read-out: Log TGI (converted)", "result": 457, "unit": "nM"},
      {"measurement": "IC50", "setting": "L929", "result": 210, "unit": "nM"},
      {"measurement": "GI50", "setting": "COLO 205", "result": 537, "unit": "nM"},
      {"measurement": "CC50", "setting": "COLO 205; [4]", "result": "> 100000", "unit": "nM"},
      {"measurement": "GI50", "setting": "TK-10", "result": 288, "unit": "nM"},
      {"measurement": "CC50", "setting": "TK-10; [4]", "result": 3980, "unit": "nM"},
      {"measurement": "GI50", "setting": "SR", "result": 10.5, "unit": "nM"},
      {"measurement": "CC50", "setting": "SR; [4]", "result": "> 100000", "unit": "nM"},
      {"measurement": "TGI", "setting": "SR; read-out: Log TGI (converted)", "result": 468, "unit": "nM"},
      {"measurement": "GI50", "setting": "K562", "result": "< 10", "unit": "nM"},
      {"measurement": "CC50", "setting": "K562; [4]", "result": "> 100000", "unit": "nM"},
      {"measurement": "GI50", "setting": "MCF7", "result": 120, "unit": "nM"},
      {"measurement": "CC50", "setting": "MCF7; [4]", "result": "> 100000", "unit": "nM"},
      {"measurement": "TGI", "setting": "MCF7; read-out: Log TGI (converted)", "result": 1000, "unit": "nM"}
    ]}
  ]
}
